Screening results (PubChem BioAssay)
Rows were chosen to be rich in hits. Some 2.1% of all compounds tested hit in one or more screens of this group.
SUMO Mot1 rescue: SUMOylation pathway inhibition by Mot1-301 growth rescue; S. cerevisiae Mot1-301 growth rescue, ATP luminescence, 38.5C; percent above DMSO median, 100 means doubled; growth rescue, % at 18.8 µM; 1% of 320,000 active; AID 2716;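 active = every valid replicate shows activation above 250% relative to neutral control wells; inactive = the rest, any valid replicate at or below 250%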;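 also: OY570 slx delta 5 strain wells were the positive control but not used for scaling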
APOBEC3G inh: blocks human APOBEC3G single-stranded DNA deamination; recombinant A3G, ssDNA deamination FAM/TAMRA fluorescence; inhibition, % at 20 µM; 0.28% of 330,000 active; AID 493012;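 active = inhibition of at least 40% at 20 µM, with no more than 30% in the related APOBEC3A deaminase screen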;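 also: plate controls were DMSO wells with A3G for no effect and wells lacking A3G enzyme for full effect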
Target sequence (Q9HC16 whole entry, looked up): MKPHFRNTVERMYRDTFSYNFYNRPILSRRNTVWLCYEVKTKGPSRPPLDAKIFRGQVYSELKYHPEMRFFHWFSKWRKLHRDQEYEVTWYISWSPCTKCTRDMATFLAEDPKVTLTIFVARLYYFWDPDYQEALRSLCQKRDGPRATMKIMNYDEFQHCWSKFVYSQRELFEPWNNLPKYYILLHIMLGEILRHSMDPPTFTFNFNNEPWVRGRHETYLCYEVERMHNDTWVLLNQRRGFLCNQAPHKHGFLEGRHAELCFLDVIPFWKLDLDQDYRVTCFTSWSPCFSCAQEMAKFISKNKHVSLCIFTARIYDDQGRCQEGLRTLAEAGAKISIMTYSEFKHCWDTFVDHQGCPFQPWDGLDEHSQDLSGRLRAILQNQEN
Statin myotox sup: suppressors of simvastatin-induced myotoxicity in C2C12 myotubes. AID 602340. 0.78% of 330,000 active. ATP luminescence, 48 h; scaled: DMSO 0, geranylgeraniol control 100. rescue of ATP level, % at 7.49 µM;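 active = mean ATP rescue above about 67%, or every replicate alone reaching that limit, limit read from the data, passing the limit was not always enough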;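 also: myotubes were challenged with 10 µM simvastatin during compound exposure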
ASAP1 inh: ASAP1 ArfGAP inhibition; Q9ULH1; ASAP1-stimulated ARF1 GTP hydrolysis, GDP FP detection; inhibition, % at 16.5 µM; 0.19% of 360,000 active; AID 624377; in the data active = inhibition above about 25%;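 also: 0% = vehicle with enzyme and substrate and 100% = no enzyme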
ARFGAP1 inhibitor: inhibits rat ARF GTPase activating protein 1. inhibition, % at 16.5 µM. Q62848. Arfgap1-stimulated ARF1 GTP hydrolysis, GDP FP detection. 0.26% of 360,000 active;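 active = inhibition above a per-plate limit, mean inhibition of low control wells plus 3 SD, cut at about 25% in these data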;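 also: 0% = DMSO wells with enzyme and 100% = wells lacking Arfgap1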
Target sequence (Q62848 1-136 limits assumed): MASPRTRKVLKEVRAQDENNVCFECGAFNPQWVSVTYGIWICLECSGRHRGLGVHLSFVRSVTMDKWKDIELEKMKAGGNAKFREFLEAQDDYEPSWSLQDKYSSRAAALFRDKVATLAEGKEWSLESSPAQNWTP
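Material: rat Arfgap1 GAP domain (His6, aa 1-136), purified enzyme. Also added: human ARF1(Δ1-17)-GTP substrate. Compound dosing: 16.5 µM single point, 1.26% DMSO. Timing: enzyme reaction 120 min at 25 °C after 20 min preincubation. Signal: GDP detection by fluorescence polarization. Read-out basis: percent inhibition of GAP-stimulated GDP formation, scaled between DMSO and no-Arfgap1 medians.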
APOBEC3A inh: inhibitors of human APOBEC3A DNA deaminase | recombinant A3A, FAM/TAMRA ssDNA deamination fluorescence | inhibition, % at 20 µM | 0.41% of 330,000 active | P31941;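 active = at least 40% inhibition at 20 µM here, with at most 30% in a related deaminase screen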;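 also: plate controls were A3A with DMSO for no effect and wells lacking A3A enzyme for full effect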
Numbers without * were called inactive.

Results for C[C@@H]1CN([C@H](C)CO)C(=O)c2cc(C#CC3(O)CCCC3)cnc2O[C@@H]1CN(C)Cc1ccccn1 ?
Statin myotox sup: 8

Results for Cc1ccc(S(=O)(=O)Nc2ccc3c(c2)C(=O)N([C@@H](C)CO)C[C@@H](C)[C@H](CN(C)C(=O)Nc2c(C)noc2C)O3)cc1 ?
Statin myotox sup: 13

What do the screens show for `CCOc1ccc(CNc2ccc(CNc3ncn[nH]3)cc2)cc1`?
SUMO Mot1 rescue: 342*; APOBEC3G inh: -5; Statin myotox sup: 7; ASAP1 inh: 6; ARFGAP1 inhibitor: 4; APOBEC3A inh: -9

How did O=C(Cc1ccc(Cl)cc1)c1ccc(O)cc1 do in these assays?
SUMO Mot1 rescue: 10; APOBEC3G inh: -1; ASAP1 inh: -10; ARFGAP1 inhibitor: -9; APOBEC3A inh: 0

How did CC(=O)Nc1ccc(NC(C)=O)s1 do in these assays?
SUMO Mot1 rescue: 123; APOBEC3G inh: -5; Statin myotox sup: -27; ASAP1 inh: -4; ARFGAP1 inhibitor: -3; APOBEC3A inh: -4

Results for Cc1ccc(C)c(NC(=O)C(NCC(C)(C)N2CCOCC2)c2ccccc2)c1 (stereo not given) ?
SUMO Mot1 rescue: 767*; APOBEC3G inh: -10; Statin myotox sup: -10; ASAP1 inh: 0; ARFGAP1 inhibitor: 0; APOBEC3A inh: 5

How did COc1cnc(N(C)C)nc1Sc1ccc(Cl)cc1 do in these assays?
SUMO Mot1 rescue: 22; APOBEC3G inh: 3; Statin myotox sup: 104*; ASAP1 inh: 0; ARFGAP1 inhibitor: -4; APOBEC3A inh: 2

Results for C[C@@H]1CCCCO[C@H](CN(C)C(=O)Nc2cccc3ccccc23)[C@H](C)CN([C@@H](C)CO)C(=O)c2cc(N(C)C)ccc2O1 ?
Statin myotox sup: 71*

Results for Cc1ccc(C(=O)Nc2c(C(=O)N3CCOCC3)cnn2-c2ccccc2)cc1 ?
SUMO Mot1 rescue: -16; APOBEC3G inh: -9; Statin myotox sup: 111*; ASAP1 inh: 13; ARFGAP1 inhibitor: -9; APOBEC3A inh: -4

How did O=C(O)Cn1cc(/C=C2\SC(=O)N(c3ccccc3)C2=O)c2ccccc21 do in these assays?
SUMO Mot1 rescue: 672*; APOBEC3G inh: -5; Statin myotox sup: 0; ASAP1 inh: -8; ARFGAP1 inhibitor: 1; APOBEC3A inh: 2

What do the screens show for `CN1[C@H](C(=O)NCC2CCCCC2)[C@@H](CO)[C@@H]2Cn3c(cccc3=O)[C@@H]21`?
Statin myotox sup: -6

Results for COCC#Cc1ccc2c(c1)O[C@@H](CN(C)CC1CCOCC1)[C@H](C)CN([C@H](C)CO)S2(=O)=O ?
Statin myotox sup: -87

Results for COc1ccc(-c2ncc3ccccn23)cc1 ?
SUMO Mot1 rescue: -13; APOBEC3G inh: 4; Statin myotox sup: 99*; ASAP1 inh: -6; ARFGAP1 inhibitor: -4; APOBEC3A inh: -3

How did CC1CCN(CC(O)COc2ccc(OCC(O)CN3CCC(C)CC3)cc2)CC1 (stereo not given) do in these assays?
SUMO Mot1 rescue: 15; APOBEC3G inh: -7; Statin myotox sup: -5; ASAP1 inh: -2; ARFGAP1 inhibitor: -3; APOBEC3A inh: 2

What do the screens show for `COc1ccccc1C(=O)N1CCN(c2ccccn2)CC1`?
SUMO Mot1 rescue: 8; APOBEC3G inh: -6; Statin myotox sup: 11; ASAP1 inh: -2; ARFGAP1 inhibitor: 2; APOBEC3A inh: -3

Results for Cc1ccc(N(C(=O)c2csnn2)C(C(=O)NC2CCCCC2)c2ccccn2)cc1C (stereo not given) ?
SUMO Mot1 rescue: -7; APOBEC3G inh: -11; Statin myotox sup: 81*; ASAP1 inh: -7; ARFGAP1 inhibitor: 2; APOBEC3A inh: -4

Results for CCCN1[C@@H]2Cn3c(ccc(C4=CCCC4)c3=O)[C@H]1[C@@H](C(=O)NCCOC)[C@@H]2CO ?
Statin myotox sup: 1

What do the screens show for `C[C@@H]1CN([C@@H](C)CO)C(=O)Cc2cc(NC(=O)CCCN(C)C)ccc2O[C@@H]1CN(C)S(=O)(=O)c1cccs1`?
Statin myotox sup: -8

How did Cc1ccc(N2/C(=N/c3nc(C)cc(C)n3)NC(=O)CC2C(=O)O)cc1 (stereo not given) do in these assays?
SUMO Mot1 rescue: -5; APOBEC3G inh: -3; Statin myotox sup: 1; ASAP1 inh: 15; ARFGAP1 inhibitor: 4; APOBEC3A inh: 0

What do the screens show for `CCC(=O)N[C@H]1CC[C@H](CC(=O)NCc2ccccc2OC)O[C@H]1CO`?
Statin myotox sup: -2

How did O=c1ccnc(NCCc2ccccc2)[nH]1 do in these assays?
SUMO Mot1 rescue: 2; APOBEC3G inh: -3; Statin myotox sup: 99*; ASAP1 inh: -10; ARFGAP1 inhibitor: 2; APOBEC3A inh: -2

Results for c1ccc(Cn2nnnc2CN2CCN(c3ncccn3)CC2)cc1 ?
SUMO Mot1 rescue: -16; APOBEC3G inh: -5; Statin myotox sup: 140*; ASAP1 inh: 3; ARFGAP1 inhibitor: 9; APOBEC3A inh: 0

Results for C[C@H]1CN([C@@H](C)CO)S(=O)(=O)c2ccc(Br)cc2O[C@@H]1CN(C)S(=O)(=O)c1ccc(F)cc1 ?
Statin myotox sup: 88*

How did CCCC(=O)NC(=S)Nc1cccc(C(C)=O)c1 do in these assays?
SUMO Mot1 rescue: -1; APOBEC3G inh: 1; Statin myotox sup: 114*; ASAP1 inh: -2; ARFGAP1 inhibitor: 4; APOBEC3A inh: 0

Results for COc1ccc2c(c1)C(c1ccc(C)o1)=NNC(c1ccccc1)=N2 ?
SUMO Mot1 rescue: 98; APOBEC3G inh: -5; Statin myotox sup: -8; ASAP1 inh: 7; ARFGAP1 inhibitor: -7; APOBEC3A inh: -3

Results for O=C(O)[C@H]1[C@H](CO)[C@H]2Cn3c(ccc(-c4ccccc4)c3=O)[C@H]2N1CCc1ccccc1 ?
Statin myotox sup: 4

How did COc1ccccc1NC(=O)N[C@@H]1CC[C@@H](CCNC(=O)c2ccc3c(c2)OCO3)O[C@@H]1CO do in these assays?
Statin myotox sup: 8

What do the screens show for `CN1CCN(C(=O)/C=C/c2ccc(Cl)cc2)CC1`?
SUMO Mot1 rescue: 244; APOBEC3G inh: -8; Statin myotox sup: 110*; ASAP1 inh: 2; ARFGAP1 inhibitor: -6; APOBEC3A inh: -3

Results for COCCNCC(=O)NC12CC3CC(CC(C3)C1)C2 ?
SUMO Mot1 rescue: -9; APOBEC3G inh: -4; Statin myotox sup: 117*; ASAP1 inh: 5; ARFGAP1 inhibitor: -2; APOBEC3A inh: -2

What do the screens show for `OCCNc1cc(-n2nc(-c3ccccc3)cc2-c2ccccc2)ncn1`?
SUMO Mot1 rescue: -2; APOBEC3G inh: -4; Statin myotox sup: 114*; ASAP1 inh: 11; ARFGAP1 inhibitor: 8; APOBEC3A inh: 1
